Test results: ChEMBL document CHEMBL1143905, “Synthesis of barbiturate-based methionine aminopeptidase-1 inhibitors” (Bioorg Med Chem Lett, 2008)

assay: Inhibition of Escherichia coli methionine aminopeptidase 1
In short: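 Coupled chromogenic assay at room temperature: 50 mM HEPES pH 7.5, 100 μM CoCl2, 400 μM Met-Pro-pNA substrate, 0.25–4.0 μM MetAP-1 enzyme, 10–25 μM proline aminopeptidase as coupling enzyme, varying inhibitor concentrations. pNA release read at 405 nm. Ki obtained by non-linear regression assuming a competitive steady-state model.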

For `CN1C(=O)C(=Cc2ccc(N(C)C)cc2)C(=O)N(C)C1=O`, which Ki is on record?
The Ki was > 100 µM.

For `CN1C(=O)C(=Cc2ccc([N+](=O)[O-])cc2)C(=O)N(C)C1=O`, which Ki is on record?
Its Ki is > 100 µM.

Which Ki does the source give for `O=C1NC(=O)C(=Cc2ccc(O)cc2)C(=O)N1` here?
The Ki was 4 µM.

With `CN1C(=O)C(=Cc2ccccc2)C(=O)N(C)C1=O` as the compound, how does the Ki read?
Its Ki is > 100 µM.

Which Ki does the source give for `O=C1NC(=S)NC(=O)C1=Cc1ccc(O)cc1` here?
Its Ki is > 100 µM.

For `O=C1NC(=O)C(=Cc2ccc(C(=O)O)cc2)C(=O)N1`, which Ki is on record?
Its Ki is 335 µM.

For `COc1ccc(C=C2C(=O)N(C)C(=O)N(C)C2=O)cc1`, which Ki is on record?
Its Ki is > 100 µM.

Which Ki does the source give for `CN1C(=O)C(=Cc2cccc([N+](=O)[O-])c2)C(=O)N(C)C1=O` here?
Its Ki is > 100 µM.

Which Ki does the source give for `CN1C(=O)C(=Cc2ccc(O)cc2)C(=O)N(C)C1=O` here?
The Ki was > 100 µM.

Which Ki does the source give for `O=C1NC(=O)C(=Cc2ccc([N+](=O)[O-])cc2)C(=O)N1` here?
The Ki was 105 µM.

Which Ki does the source give for `CN(C)c1ccc(C=C2C(=O)NC(=S)NC2=O)cc1` here?
The Ki was > 100 µM.

For `CN(C)c1ccc(/C=C/C=C2C(=O)NC(=S)NC2=O)cc1`, which Ki is on record?
Its Ki is 17 µM.

With `CN1C(=O)C(=C/C=C/c2ccccc2)C(=O)N(C)C1=O` as the compound, how does the Ki read?
Its Ki is > 100 µM.

For `O=C1NC(=O)C(=Cc2ccccc2)C(=O)N1`, which Ki is on record?
Its Ki is 517 µM.

With `CN1C(=O)C(=Cc2ccc(C(=O)O)cc2)C(=O)N(C)C1=O` as the compound, how does the Ki read?
Its Ki is > 100 µM.

For `O=C1NC(=O)C(=C/C=C/c2ccccc2)C(=O)N1`, which Ki is on record?
The Ki was 12 µM.

For `COc1ccc(C=C2C(=O)NC(=S)NC2=O)cc1`, which Ki is on record?
The Ki was 87 µM.

For `O=C1NC(=S)NC(=O)C1=Cc1ccc(C(=O)O)cc1`, which Ki is on record?
The Ki was > 100 µM.

With `CN(C)c1ccc(C=C2C(=O)NC(=O)NC2=O)cc1` as the compound, how does the Ki read?
The Ki was 13 µM.

With `O=C1NC(=S)NC(=O)C1=Cc1ccccc1` as the compound, how does the Ki read?
Its Ki is > 100 µM.

With `O=C1NC(=S)NC(=O)C1=Cc1cccc([N+](=O)[O-])c1` as the compound, how does the Ki read?
The Ki was > 100 µM.

For `CN1C(=O)C(=C/C=C/c2ccc(N(C)C)cc2)C(=O)N(C)C1=O`, which Ki is on record?
The Ki was > 100 µM.

For `O=C1NC(=S)NC(=O)C1=Cc1ccc(F)cc1`, which Ki is on record?
The Ki was > 100 µM.

Which Ki does the source give for `O=C1NC(=O)C(=Cc2cccc([N+](=O)[O-])c2)C(=O)N1` here?
Its Ki is 29 µM.

With `O=C1NC(=O)C(=Cc2ccc(F)cc2)C(=O)N1` as the compound, how does the Ki read?
The Ki was 89 µM.

Which Ki does the source give for `O=C1NC(=S)NC(=O)C1=Cc1ccc([N+](=O)[O-])cc1` here?
The Ki was > 100 µM.

For `CN(C)c1ccc(/C=C/C=C2C(=O)NC(=O)NC2=O)cc1`, which Ki is on record?
Its Ki is 0.05 µM.

Which Ki does the source give for `CN1C(=O)C(=Cc2ccc(F)cc2)C(=O)N(C)C1=O` here?
Its Ki is > 100 µM.

With `O=C1NC(=S)NC(=O)C1=C/C=C/c1ccccc1` as the compound, how does the Ki read?
The Ki was > 100 µM.

Which Ki does the source give for `COc1ccc(C=C2C(=O)NC(=O)NC2=O)cc1` here?
The Ki was 25 µM.
